pIC50: −log10 of the molar value. The source made the active and inactive calls. The calls are words filed in the database; no cut-off is given here.
Assays:
[1] = target: T1, Monoglyceride lipase (Mus musculus) (UniProt O35678); assay: Inhibition of MAGL in C57B1/6J mouse brain membrane after 30 mins by competitive activity-based protein profiling method; assay type: cell membranes
T1 sequence (whole entry): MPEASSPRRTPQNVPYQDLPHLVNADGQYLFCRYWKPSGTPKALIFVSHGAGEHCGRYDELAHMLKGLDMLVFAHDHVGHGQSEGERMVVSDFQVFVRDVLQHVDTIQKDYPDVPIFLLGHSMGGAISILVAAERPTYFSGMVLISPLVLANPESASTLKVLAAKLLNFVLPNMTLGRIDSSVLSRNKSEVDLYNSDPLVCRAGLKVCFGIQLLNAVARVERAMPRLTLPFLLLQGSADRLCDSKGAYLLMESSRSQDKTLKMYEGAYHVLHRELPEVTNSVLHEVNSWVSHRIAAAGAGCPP
Method in brief: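 Mouse brain membrane proteome (1 mg ml^-1 in PBS) preincubated 30 min at 37°C with inhibitor (1 nM-10 μM). FP-rhodamine then added (2 μM final) for 30 min at room temperature. Reaction quenched in SDS loading buffer, boiled 5 min at 90°C, resolved by SDS-PAGE and read by in-gel fluorescence.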

[2] = target: T2, Monoacylglycerol lipase ABHD6 (Mus musculus) (UniProt Q8R2Y0); assay: Inhibition of ABHD6 in C57B1/6J mouse brain membrane after 30 mins by competitive activity-based protein profiling method; assay type: cell membranes
T2 sequence (whole entry): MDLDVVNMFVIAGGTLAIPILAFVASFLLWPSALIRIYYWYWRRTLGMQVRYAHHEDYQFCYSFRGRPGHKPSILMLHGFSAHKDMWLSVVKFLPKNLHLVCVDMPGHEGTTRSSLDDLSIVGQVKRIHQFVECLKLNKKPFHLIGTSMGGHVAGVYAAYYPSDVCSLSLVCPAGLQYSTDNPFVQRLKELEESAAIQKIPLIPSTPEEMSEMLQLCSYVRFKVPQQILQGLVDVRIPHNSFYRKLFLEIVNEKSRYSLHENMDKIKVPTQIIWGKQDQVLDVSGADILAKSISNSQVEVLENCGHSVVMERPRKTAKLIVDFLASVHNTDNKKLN
Method in brief: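 Mouse brain membrane proteome at 1 mg ml^-1 in PBS was preincubated with inhibitor (1 nM-10 μM) for 30 min at 37°C. FP-rhodamine was then added at 2 μM final for 30 min at room temperature, followed by SDS-PAGE and in-gel fluorescence scanning.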

Monoglyceride lipase = target: T3, Monoglyceride lipase (Rattus norvegicus, UniProt Q8R431); assay: Inhibition of MAGL in Wistar rat brain
T3 sequence (Q8R431 whole entry): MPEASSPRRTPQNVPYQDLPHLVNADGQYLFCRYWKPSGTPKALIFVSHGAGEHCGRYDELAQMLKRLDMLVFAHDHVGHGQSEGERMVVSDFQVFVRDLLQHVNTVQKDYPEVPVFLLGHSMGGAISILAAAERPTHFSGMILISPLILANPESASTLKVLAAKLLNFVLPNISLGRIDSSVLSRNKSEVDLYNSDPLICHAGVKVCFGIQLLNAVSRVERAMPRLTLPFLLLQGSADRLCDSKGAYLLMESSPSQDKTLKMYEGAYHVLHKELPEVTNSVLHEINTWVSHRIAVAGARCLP

| SMILES | inhibition [1] | inhibition [2] | pIC50 (Monoglyceride lipase) |
| --- | --- | --- | --- |
| O=C(Oc1ccc([N+](=O)[O-])cc1)N1CCN(C(c2ccc(F)cc2)c2ccc(F)cc2)CC1 | Active | Active | – |
| CN(Cc1cccc(-c2ccncc2)c1)C(=O)Oc1ccc([N+](=O)[O-])cc1 | Active | Active | – |
| COc1ccc(C(O)(c2ccc(OC)cc2)C2CCN(C(=O)Oc3ccc([N+](=O)[O-])cc3)CC2)cc1 | Active | – | – |
| COc1ccc(C(c2ccc(OC)cc2)N2CCN(C(=O)Oc3ccc([N+](=O)[O-])cc3)CC2)cc1 | Active | Active | – |
| O=C(Nc1cccc(-c2ccccc2)c1)OC1CCCCC1 | – | – | 3.70 |

From ChEMBL document CHEMBL1221219, “Selective blockade of 2-arachidonoylglycerol hydrolysis produces cannabinoid behavioral effects” (Nat Chem Biol, 2009)
